Laboratory results published in ChEMBL document CHEMBL3351764, “Design, synthesis and biological activity of flavonoid derivatives as selective agonists for neuromedin U 2 receptor” (Bioorg Med Chem, 2014).
Activity calls are given as the source filed them. The rule behind the calls is not given here.

Key:
[1] = molecular target: T1, Orexin receptor type 2 (Homo sapiens) (UniProt O43614); test: Agonist activity at human orexin 2 receptor at 100 uM to 5 mM
T1 sequence (whole entry): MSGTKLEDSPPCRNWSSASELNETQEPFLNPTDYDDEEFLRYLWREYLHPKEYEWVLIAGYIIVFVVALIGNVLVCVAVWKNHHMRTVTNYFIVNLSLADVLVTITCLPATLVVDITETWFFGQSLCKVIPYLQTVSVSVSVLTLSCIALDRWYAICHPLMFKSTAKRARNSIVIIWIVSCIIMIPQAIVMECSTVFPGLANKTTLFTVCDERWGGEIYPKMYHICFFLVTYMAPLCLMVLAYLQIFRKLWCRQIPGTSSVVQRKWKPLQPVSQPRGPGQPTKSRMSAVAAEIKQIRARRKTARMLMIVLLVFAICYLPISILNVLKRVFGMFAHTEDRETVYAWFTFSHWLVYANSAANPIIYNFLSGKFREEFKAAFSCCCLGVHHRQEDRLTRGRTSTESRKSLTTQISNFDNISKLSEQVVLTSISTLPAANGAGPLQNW

[2] = molecular target: Melanocyte-stimulating hormone receptor (Mus musculus) (UniProt Q01727); test: Agonist activity at mouse MC1 receptor at 100 uM to 5 mM
Neuromedin-U receptor 2 = Neuromedin-U receptor 2 (Homo sapiens, UniProt Q9GZQ4); test: Agonist activity at human NMU2R transfected in HEK293 cells after 7 hrs by luciferase reporter gene assay; assay type: cell-based
Summary of the method: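 HEK-293 cells were stably co-transfected with a reporter gene construct and human NMU2R cDNA in pcDNA3.1(+), maintained under G418 selection at 37 °C in 5% CO2, then seeded and incubated overnight. Compounds were added at various concentrations for 7 h at 37 °C, followed by Bright-Glo luciferase read-out. Forskolin and NMU served as positive controls. EC50 was fitted by four-parameter logistic regression; means ± SEM of three independent experiments.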

[3] = molecular target: T2, Adenosine receptor A3 (Homo sapiens) (UniProt P0DMS8); test: Agonist activity at human A3 receptor at 100 uM to 5 mM
T2 sequence (whole entry): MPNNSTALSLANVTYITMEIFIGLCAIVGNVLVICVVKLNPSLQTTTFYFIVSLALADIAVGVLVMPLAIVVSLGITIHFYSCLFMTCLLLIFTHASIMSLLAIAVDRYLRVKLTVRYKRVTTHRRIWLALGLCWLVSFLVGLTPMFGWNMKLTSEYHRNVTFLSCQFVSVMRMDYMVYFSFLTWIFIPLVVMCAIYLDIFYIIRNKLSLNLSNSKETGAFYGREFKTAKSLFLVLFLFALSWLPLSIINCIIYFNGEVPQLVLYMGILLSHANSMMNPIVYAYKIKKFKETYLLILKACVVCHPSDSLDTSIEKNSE

[4] = molecular target: T3, Adenosine receptor A1 (Homo sapiens) (UniProt P30542); test: Agonist activity at human A1 receptor at 100 uM to 5 mM
T3 sequence (whole entry): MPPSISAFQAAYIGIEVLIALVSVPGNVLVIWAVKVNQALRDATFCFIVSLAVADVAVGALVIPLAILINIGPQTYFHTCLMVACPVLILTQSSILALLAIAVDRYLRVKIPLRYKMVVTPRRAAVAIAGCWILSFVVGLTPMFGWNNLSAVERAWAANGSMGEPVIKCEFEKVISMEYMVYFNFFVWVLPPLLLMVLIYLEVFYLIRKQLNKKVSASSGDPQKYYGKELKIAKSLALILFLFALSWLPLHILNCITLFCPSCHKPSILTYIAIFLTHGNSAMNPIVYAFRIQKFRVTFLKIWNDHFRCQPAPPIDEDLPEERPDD

[5] = molecular target: T4, C5a anaphylatoxin chemotactic receptor 1 (Homo sapiens) (UniProt P21730); test: Agonist activity at human C5a receptor at 100 uM to 5 mM
T4 sequence (whole entry): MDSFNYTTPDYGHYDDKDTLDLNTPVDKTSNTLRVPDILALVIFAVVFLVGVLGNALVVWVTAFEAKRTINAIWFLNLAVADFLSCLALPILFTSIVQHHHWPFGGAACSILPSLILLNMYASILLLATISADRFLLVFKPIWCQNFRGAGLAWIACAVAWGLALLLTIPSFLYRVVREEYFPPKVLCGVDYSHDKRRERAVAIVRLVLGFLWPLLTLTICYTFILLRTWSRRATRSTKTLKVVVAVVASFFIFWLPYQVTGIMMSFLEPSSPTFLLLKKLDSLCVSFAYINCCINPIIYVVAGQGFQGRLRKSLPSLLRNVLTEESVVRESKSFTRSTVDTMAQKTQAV

[6] = molecular target: Glucagon receptor (Homo sapiens) (UniProt P47871); test: Agonist activity at human Glu receptor at 100 uM to 5 mM
[7] = molecular target: T5, Neuromedin-U receptor 1 (Homo sapiens) (UniProt Q9HB89); test: Agonist activity at human NMU1 receptor at 100 uM to 5 mM
T5 sequence (whole entry): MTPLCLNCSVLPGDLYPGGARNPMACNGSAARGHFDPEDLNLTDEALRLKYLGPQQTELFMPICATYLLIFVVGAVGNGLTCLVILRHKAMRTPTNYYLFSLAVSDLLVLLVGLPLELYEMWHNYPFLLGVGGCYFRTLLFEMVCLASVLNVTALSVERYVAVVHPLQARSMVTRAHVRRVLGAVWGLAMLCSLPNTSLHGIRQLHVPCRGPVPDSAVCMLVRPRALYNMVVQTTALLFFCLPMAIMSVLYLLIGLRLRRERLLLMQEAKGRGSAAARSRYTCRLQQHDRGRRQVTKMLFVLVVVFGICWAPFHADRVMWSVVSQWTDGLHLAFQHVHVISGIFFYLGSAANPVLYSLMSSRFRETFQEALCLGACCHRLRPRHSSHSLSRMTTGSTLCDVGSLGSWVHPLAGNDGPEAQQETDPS

[8] = molecular target: Melanocortin receptor 4 (Homo sapiens) (UniProt P32245); test: Agonist activity at human MC4 receptor at 100 uM to 5 mM
[9] = molecular target: Melanin-concentrating hormone receptor 1 (Homo sapiens) (UniProt Q99705); test: Agonist activity at human MCH1 receptor at 100 uM to 5 mM
[10] = molecular target: Melanocortin receptor 3 (Mus musculus) (UniProt P33033); test: Agonist activity at mouse MC3 receptor at 100 uM to 5 mM
Sequence of Melanocortin receptor 3 (Mus musculus) (P33033 whole entry): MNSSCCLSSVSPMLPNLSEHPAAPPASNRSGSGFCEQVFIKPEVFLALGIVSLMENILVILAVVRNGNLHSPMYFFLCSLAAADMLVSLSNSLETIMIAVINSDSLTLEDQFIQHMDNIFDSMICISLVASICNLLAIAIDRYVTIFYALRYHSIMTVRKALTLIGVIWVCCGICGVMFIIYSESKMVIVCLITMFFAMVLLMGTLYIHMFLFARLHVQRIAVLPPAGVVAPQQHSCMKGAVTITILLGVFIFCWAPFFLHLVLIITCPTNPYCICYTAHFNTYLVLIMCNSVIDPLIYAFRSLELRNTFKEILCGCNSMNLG

Sequence of Neuromedin-U receptor 2 (Q9GZQ4 whole entry): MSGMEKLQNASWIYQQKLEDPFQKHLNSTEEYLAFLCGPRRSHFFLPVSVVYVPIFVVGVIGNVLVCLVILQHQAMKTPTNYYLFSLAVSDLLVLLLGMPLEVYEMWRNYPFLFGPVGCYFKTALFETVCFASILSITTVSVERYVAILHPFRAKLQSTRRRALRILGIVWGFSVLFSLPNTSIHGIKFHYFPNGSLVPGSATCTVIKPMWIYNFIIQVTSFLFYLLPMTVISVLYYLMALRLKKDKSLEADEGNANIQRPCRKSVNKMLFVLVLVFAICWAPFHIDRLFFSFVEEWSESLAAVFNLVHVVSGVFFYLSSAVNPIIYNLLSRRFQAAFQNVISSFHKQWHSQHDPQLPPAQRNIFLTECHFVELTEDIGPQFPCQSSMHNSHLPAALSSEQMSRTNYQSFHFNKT
Sequence of Melanocyte-stimulating hormone receptor (Mus musculus) (Q01727 whole entry, looked up): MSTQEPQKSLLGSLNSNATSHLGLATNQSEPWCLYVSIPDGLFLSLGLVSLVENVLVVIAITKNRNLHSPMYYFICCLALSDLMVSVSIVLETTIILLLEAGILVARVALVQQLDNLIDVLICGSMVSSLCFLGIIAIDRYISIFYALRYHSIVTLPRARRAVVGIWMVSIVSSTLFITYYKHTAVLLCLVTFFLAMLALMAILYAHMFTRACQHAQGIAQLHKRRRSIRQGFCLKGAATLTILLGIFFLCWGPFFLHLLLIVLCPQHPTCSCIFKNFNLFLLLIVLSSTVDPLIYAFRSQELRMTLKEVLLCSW
Sequence of Melanocortin receptor 4 (Homo sapiens) (P32245 whole entry): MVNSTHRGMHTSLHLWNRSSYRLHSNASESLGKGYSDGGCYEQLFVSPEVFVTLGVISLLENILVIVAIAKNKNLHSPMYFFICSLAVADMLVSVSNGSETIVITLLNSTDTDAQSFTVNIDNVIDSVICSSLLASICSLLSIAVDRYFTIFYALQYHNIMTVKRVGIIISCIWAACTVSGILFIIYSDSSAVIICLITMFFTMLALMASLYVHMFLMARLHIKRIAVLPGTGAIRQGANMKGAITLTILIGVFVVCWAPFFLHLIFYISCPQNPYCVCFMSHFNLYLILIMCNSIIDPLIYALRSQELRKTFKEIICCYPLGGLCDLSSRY
Sequence of Melanin-concentrating hormone receptor 1 (Homo sapiens) (Q99705 whole entry): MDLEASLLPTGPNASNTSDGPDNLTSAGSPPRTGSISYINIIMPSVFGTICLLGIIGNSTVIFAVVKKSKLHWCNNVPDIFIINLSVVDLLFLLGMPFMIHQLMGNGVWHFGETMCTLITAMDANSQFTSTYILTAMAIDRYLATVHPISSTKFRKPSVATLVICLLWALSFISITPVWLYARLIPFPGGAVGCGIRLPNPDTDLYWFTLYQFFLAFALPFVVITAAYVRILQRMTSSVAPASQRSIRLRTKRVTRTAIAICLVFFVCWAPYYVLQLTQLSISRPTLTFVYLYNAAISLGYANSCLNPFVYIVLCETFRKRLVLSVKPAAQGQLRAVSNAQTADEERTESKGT
Sequence of Glucagon receptor (Homo sapiens) (P47871 whole entry): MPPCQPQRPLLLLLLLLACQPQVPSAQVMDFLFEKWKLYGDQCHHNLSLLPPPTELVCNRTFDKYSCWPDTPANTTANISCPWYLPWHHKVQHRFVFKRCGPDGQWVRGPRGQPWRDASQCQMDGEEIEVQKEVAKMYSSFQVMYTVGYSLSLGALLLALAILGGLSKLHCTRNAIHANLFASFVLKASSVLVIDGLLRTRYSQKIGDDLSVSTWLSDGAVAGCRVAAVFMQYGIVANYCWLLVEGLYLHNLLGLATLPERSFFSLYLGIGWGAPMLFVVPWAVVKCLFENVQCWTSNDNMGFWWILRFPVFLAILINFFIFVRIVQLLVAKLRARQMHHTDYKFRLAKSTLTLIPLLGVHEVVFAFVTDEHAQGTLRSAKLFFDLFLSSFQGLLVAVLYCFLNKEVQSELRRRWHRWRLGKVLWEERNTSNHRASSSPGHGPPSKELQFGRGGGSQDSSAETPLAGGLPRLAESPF

Row | Activity [1] | Activity [2] | EC50 (Neuromedin-U receptor 2; hek293) | Activity [3] | Activity [4] | Activity [6] | Activity [7] | Activity [8] | Activity [9] | Activity [10] | EC50 (Neuromedin-U receptor 2; read-out: EC50) [µM] | Compound | Activity [5]
1 | inactive | inactive | Not Active | inactive | inactive | inactive | inactive | inactive | inactive | inactive |  | O=c1c(O)c(-c2ccc(O)c(O)c2)oc2ccccc12 | inactive
2 | inactive | inactive |  | inactive | inactive | inactive | inactive | inactive | inactive | inactive | 47 | O=c1c(OCCO)c(-c2cc(Br)ccc2F)oc2ccccc12 | inactive
3 | inactive | inactive | Not Active | inactive | inactive | inactive | inactive | inactive | inactive | inactive |  | COc1cc(-c2oc3ccccc3c(=O)c2O)ccc1O | inactive

More lines, now with the values behind:

Row | Compound | Activity [1] | Activity [2] | EC50 (Neuromedin-U receptor 2; hek293) | Activity [3] | Activity [4] | Activity [6] | Activity [7] | Activity [8] | Activity [9] | Activity [10] | EC50 (Neuromedin-U receptor 2; read-out: EC50) [µM] | Activity [5]
4 | COc1ccc(C2C=Cc3ccccc3O2)cc1O (racemic) | inactive | inactive | Not Active | inactive | inactive | inactive | inactive | inactive | inactive | inactive |  | inactive
5 | O=c1cc(-c2ccc(O)cc2)oc2ccccc12 | inactive | inactive | Not Active | inactive | inactive | inactive | inactive | inactive | inactive | inactive |  | inactive
6 | CN(C)c1ccc(C2C=Cc3ccccc3O2)cc1 (racemic) | inactive | inactive | Not Active | inactive | inactive | inactive | inactive | inactive | inactive | inactive |  | inactive
